According to ChEMBL document CHEMBL3085733, “Modulation of the fibrillogenesis inhibition properties of two transthyretin ligands by halogenation” (J Med Chem, 2013):

Tests used:
[1] = Binding affinity to human recombinant TTR Y78F mutant after 5 mins by isothermal titration calorimetry
How it was run: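 Recombinant human TTR Y78F (E. coli-expressed), 20−30 μM in cell, in 100 mM potassium phosphate, KCl, 1 mM EDTA, 5% (v/v) DMSO, pH 7.6, filtered and degassed 5 min. Titrant was 500 μM ligand in the same buffer. One 0.5−1 μL injection, then 1.5−2 μL injections every 150 s, 25 °C. Dilution blanks subtracted; isotherms fitted to a two identical-site model to give Kd.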

Homo sapiens = organism: Homo sapiens; test: Inhibition of human recombinant TTR Y78F mutant-mediated fibrillogenesis at 40 uM after 30 mins by turbidimetric assay relative to control
How it was run: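 Y78F TTR turbidity assay: 30 min preincubation at 37 °C with 0−40 μM compound, then pH 4.2 acetate buffer (final 0.4 mg/mL TTR, 5% DMSO). A340 was monitored for 1.5 h at 37 °C. Initial rates were fitted to v0 = A + B·exp(−C[I]). RA% is the percentage reduction in fibril formation rate at high inhibitor concentration versus no inhibitor.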

[2] = Inhibition of human recombinant TTR Y78F mutant-mediated fibrillogenesis after 30 mins by turbidimetric assay
How it was run: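 Recombinant TTR Y78F (4 mg/mL in 20 mM potassium phosphate, 100 mM KCl, 1 mM EDTA, pH 7.6) was preincubated 30 min at 37 °C with 0−40 μM compound (final). Acid fibrillogenesis was started with pH 4.2 acetate buffer, giving final 0.4 mg/mL TTR and 5% DMSO. A340 was read every 1 min for 1.5 h at 37 °C. IC50 came from fitting initial rates to v0 = A + B·exp(−C[I]).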

SMILES | Kd [1] | inhibition (Homo sapiens) | IC50 [2]
O=C(O)c1ccccc1Nc1cc(Br)cc(C(F)(F)F)c1 | 0.064 µM | 91% | 5.9 µM
O=C(O)c1cc(-c2ccc(F)cc2F)cc(I)c1O | 0.087 µM | 94% | –
O=C(O)c1ccc(-c2cc(F)cc(F)c2)cc1 | – | 89% | 10.8 µM
N[C@@H](Cc1cc(I)c(Oc2cc(I)c(O)c(I)c2)c(I)c1)C(=O)O [LEVOTHYROXINE] | – | 80% | –
O=[N+]([O-])c1ccc(O)c([N+](=O)[O-])c1 [2,4-DINITROPHENOL] | – | 77% | 20 µM
CC/C(=C(/CC)c1ccc(O)cc1)c1ccc(O)cc1 [DIETHYLSTILBESTROL] | – | 67% | 16.6 µM
Oc1c(Cl)cc(-c2cc(Cl)c(O)c(Cl)c2)cc1Cl | – | 100% | 2.1 µM
O=C(O)c1ccccc1Nc1cc(F)cc(C(F)(F)F)c1 | 0.091 µM | 91% | 6.5 µM
CC1=C(/C=C/C(C)=C/C=C/C(C)=C/C(=O)O)C(C)(C)CCC1 [TRETINOIN] | – | 100% | 8.1 µM
O=C(O)c1ccccc1Nc1cc(I)cc(C(F)(F)F)c1 | 0.085 µM | 94% | 6.4 µM
O=C(O)Cc1ccccc1Nc1c(Cl)cccc1Cl [DICLOFENAC] | – | 74% | 26 µM
O=C(O)c1cc(-c2ccc(F)cc2F)ccc1O [DIFLUNISAL] | 1.16 µM | 85% | 18 µM
CC(C(=O)O)c1ccc(-c2ccccc2)c(F)c1 (stereo not given) [FLURBIPROFEN] | – | 35% | > 100 µM
O=C(O)c1cc(-c2ccc(Cl)cc2Cl)ccc1O | – | 75% | 12.8 µM
O=C(O)Cc1cc(I)c(Oc2cc(I)c(O)c(I)c2)c(I)c1 [TETRAC] | – | 93% | 4.8 µM
O=C(O)c1cc(-c2ccc(F)cc2F)cc(Cl)c1O | 0.375 µM | 89% | 7.5 µM
O=C(O)c1cc(-c2ccc(F)cc2F)cc(Br)c1O | 0.194 µM | 88% | 5.6 µM
Oc1ccc(/C=C/c2cc(O)cc(O)c2)cc1 [RESVERATROL] | – | 89% | 4.5 µM
O=C(O)c1ccccc1Nc1cc(Cl)cc(C(F)(F)F)c1 | 0.086 µM | 86% | 6 µM
O=C(O)c1ccccc1Nc1cccc(C(F)(F)F)c1 [FLUFENAMIC ACID] | 0.109 µM | 89% | 6.2 µM
O=C(O)c1cc(-c2ccc(F)cc2F)cc(F)c1O | 1.12 µM | 87% | 7.6 µM
